Data reported in PubChem BioAssay AID449755 (Broad Institute, 2010).
Records with an inconclusive call do not appear. Active and inactive are the calls of the source.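 Rule for the calls: active = compounds raising caspase signal whose fitted AC50 is at most ten times the top tested dose; inconclusive = flat fit with 30 to 70% activity, or failed fit; inactive = the rest.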

The compounds below were run on HMC 1-8 low-A1 cells, caspase-3/7 luminescence, 3 h (assay: caspase induction, A1-low human cancer line – cell-based, HMC 1-8 low A1, caspase luminescence, counter-screen for A1 inhibitor project, dose response (AID 449755)).
Method in brief: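 Test system: low-A1 HMC 1-8 human cancer cell line; doses: compound delivered by pin transfer; timing: 3 h compound exposure, 37 °C/5% CO2, 1 h room-temperature detection; measured by: caspase-3/7 DEVD luminescence; evaluation: caspase activation as non-A1 counterscreen signal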

| Structure (SMILES) | AC50 |
| --- | --- |
| Oc1ccc(/C=N/N2CCN(C3c4ccccc4-c4ccccc43)CC2)cc1O | > 35 µM (inactive) |
| O=C(Oc1cccc(/C=N/Nc2nc(Nc3ccccc3)nc(N3CCOCC3)n2)c1)c1ccco1 | > 35 µM (inactive) |
| CCOC(=O)COc1ccccc1/C=C\[N+](=O)[O-] | > 35 µM (inactive) |
| Cc1cccc(NC(=O)/C(C#N)=C/c2cn(CC(=O)NCc3ccco3)c3ccccc23)c1 | > 35 µM (inactive) |
| CC(C)CCN(C(=O)Cc1ccc(Cl)c(Cl)c1)c1c(N)n(Cc2ccccc2)c(=O)[nH]c1=O | 24.3 µM |
| CCc1ccc(NC(=O)c2nc(S(=O)(=O)Cc3ccccc3)ncc2Cl)cc1 | > 35 µM (inactive) |
| CCCc1ccc(OCc2ccc(C(=O)N/N=C/c3cccc([N+](=O)[O-])c3)o2)c(OC)c1 | 7.31 µM |
| O=C(NC1CCCCC1)c1cccc2c1C(=O)c1ccc(-c3ccc(OC(F)(F)F)cc3)cc1S2(=O)=O | > 35 µM (inactive) |
| COc1ccc(OC)c(NC(=O)c2cc(-c3cc(C)ccc3O)n[nH]2)c1 | > 35 µM (inactive) |
| Cc1ccc(Sc2c([N+](=O)[O-])c(=O)n(C)c3ccccc23)cc1 | > 35 µM (inactive) |
| COc1ccc(C(=O)/C=C/C(=O)N(CC(=O)NC2CCCCC2)Cc2cccs2)c(O)c1 | 5.69 µM |
| COc1cc(-c2cc(-c3ccccc3)nc(SCC(=O)Nc3nccs3)c2C#N)cc(OC)c1OC | > 35 µM (inactive) |
| Cc1nn(-c2ccccc2)c(Cl)c1CN(C(=O)CCl)c1ccc(Cl)cc1 | > 35 µM (inactive) |
| COc1ccc(-c2cc(=O)oc3c(C)c(OC(=O)c4cccs4)ccc23)cc1 | > 35 µM (inactive) |
| COc1cc(C(=O)Nc2cc3c(cc2N2CCCCC2)n(C)c(=O)n3C)cc(OC)c1OC | > 35 µM (inactive) |
| Cc1ccc(C(=O)COC(=O)c2ccc3c(c2)C(=O)N(c2cccc4ncccc24)C3=O)cc1 | 24.3 µM |

| Structure (SMILES) | AC50 |
| --- | --- |
| O=C(N=Nc1c(O)[nH]c2ccc([N+](=O)[O-])cc12)c1cc(-c2ccccc2Cl)nc2ccccc12 | > 35 µM (inactive) |
| O=C(Nc1ccc([N+](=O)[O-])cc1)c1nc[nH]c1C(=O)NC1CCCCC1 | > 35 µM (inactive) |
| Cc1nn(Cc2ccc(Cl)cc2Cl)c(C)c1NC(=O)Cn1nc([N+](=O)[O-])c(Cl)c1C | > 35 µM (inactive) |
| COc1ccccc1C(=O)Nc1ccnn1C1CCN(Cc2cn(C)c3ccccc23)CC1 | > 35 µM (inactive) |
| Cc1cccc(Nc2nc(N)c([N+](=O)[O-])c(N3CCCC(C)C3)n2)c1 (configuration not stated) | > 35 µM (inactive) |
| COC(=O)c1ccc2c(c1)C(C)(C)C(/C=C/c1ccccc1O)=[N+]2C | 8.58 µM |
| Cc1ccc(C(=O)/C=C/C(=O)c2ccc(C)cc2)cc1 | > 35 µM (inactive) |
| CSC[C@@H]1NC(=S)N(c2ccc(C)cc2)C1=O | > 35 µM (inactive) |
| Cc1ccc(NC(=S)NC(NC(=O)Cc2cccc3ccccc23)C(Cl)(Cl)Cl)cc1 (configuration not stated) | 27 µM |
| Cc1cc(C(=O)CCl)c(C)n1CCc1ccc(Cl)cc1 | > 35 µM (inactive) |
| c1ccc(-c2sc3ccccc3c2-c2ccc(OCCN3CCCC3)cc2)cc1 | > 35 µM (inactive) |
| COc1ccc(NC(=O)CSc2nc3ccc(Nc4nc(N5CCOCC5)nc(N5CCOCC5)n4)cc3s2)cc1 | > 35 µM (inactive) |
| O=C(Nc1ccc2oc(-c3ccccc3Cl)nc2c1)c1cncc(Br)c1 | > 35 µM (inactive) |
| O=C(COc1ccccc1[N+](=O)[O-])Nc1ccc(NC(=O)c2cc3ccccc3o2)cc1 | 9.07 µM |
| CCCCN1C(=O)/C(=C2/Sc3ccccc3N2C)S/C1=N\c1ncn[nH]1 | > 35 µM (inactive) |
| N#Cc1cccnc1N1CCN(C(=O)c2cccc3c2C(=O)c2ccc(-c4ccc(Cl)c(C(F)(F)F)c4)cc2S3(=O)=O)CC1 | > 35 µM (inactive) |
